Screening results from PubChem.
A selection: hits, their analogues and other compounds. The true share with any hit is near 3.4%.
E-selectin induc: induces E-selectin expression in human endothelial cells; P16581; HUVEC E-selectin immunofluorescence imaging; normalized: neutral wells 0, TNF-alpha wells 100; activation, % at 7.58 µM; 260,000 compounds, 0.37% hits;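 active = mean E-selectin-positive cell signal at least 10% of the positive control, reached in at least 60% of replicates, without over 20% cell loss; inconclusive = no rule given, readout overlaps actives, possibly toxicity-flagged; inactive = the rest, including those meeting only one limit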
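assay system = HUVEC, human umbilical vein endothelial cells | input = 3,000 HUVEC seeded per well | medium = EGM-2 growth medium on 0.1% gelatin-coated wells | dosing = one compound dose added by pin transfer | signal = immunofluorescence imaging | read-out basis = % PE-positive cells | control set = TNF-alpha, DMSO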
ERAP1 HTS inh: blocks human ERAP1 aminopeptidase activity; recombinant ERAP1, Leu-AMC fluorescence, 60 min; inhibition, % at 10.7 µM; 340,000 compounds, 0.15% hits;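 active = mean replicate inhibition of at least 30%, or all replicates individually reaching that 30% level; inactive = mean below 30% and not every replicate reaching it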;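 also: 0% = neutral control wells and 100% = L-leucinethiol positive control wells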
SIRT5 block: blocks human SIRT5 desuccinylation of peptide. Purified SirT5, succinyl-peptide AMC, trypsin-coupled fluorescence. AID 652115. inhibition, % at 15 µM. 330,000 compounds, 1.1% hits; in the data active = inhibition above about 15%; inconclusive = no clear call, values can overlap the other calls
S100A4 inh HTS: S100A4-myosin IIA interaction inhibition; P26447; inhibition, % at 10.7 µM; S100A4/TAMRA-MyoIIA peptide fluorescence polarization; 360,000 compounds, 0.14% hits; AID 652163;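 active = mean inhibition of at least 70% across replicates, with every replicate also reaching that level; inconclusive = mean inhibition reaches 70% but some replicates fall short; inactive = mean inhibition below 70%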
Target sequence (P26447 whole entry, looked up): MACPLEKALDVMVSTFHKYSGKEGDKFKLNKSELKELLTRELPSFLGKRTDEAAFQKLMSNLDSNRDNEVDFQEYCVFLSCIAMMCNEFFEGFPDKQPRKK
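Test system: S100A4 monomer protein. Medium: HEPES buffer with Ca2+, pH 7.2. Reagent: fluorescent myosin IIA peptide, 5 nM. Compound dosing: single-point compound testing. Timing: 5 min between mix addition and reading. Benchmarks: DMSO neutral and TFP positive wells.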
Ecoli rRNA inh: selective bacterial rRNA inhibition in E. coli. E. coli WT GFP vs humanized-ribosome RFP mutants, fluorescence, 24 h; stronger effect = lower value; DMSO median 0, no signal -100. GFP signal change (wild-type ribosome), % (test concentration not listed). 350,000 compounds, 1.6% hits;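 active = significant combined selectivity score with lowered wild-type GFP, culture density cut under 30%, mutant RFP and density less affected; inactive = any of these conditions unmet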
MLL AF4-AF9 inh: blocks AF4 peptide binding to human AF9; P42568; AlphaScreen, biotin-AF4 peptide binding to FLAG-AF9; inhibition, % at 10 µM; 350,000 compounds, 0.47% hits; AID 651704;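 active = every replicate reaching a set inhibition limit, whatever the replicate mean, cut at about 25% in these data; inconclusive = mean inhibition reaches that limit but some replicates miss it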;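 also: 0% = plate neutral control median and 100% = total signal loss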
Target sequence (P42568 whole entry, looked up): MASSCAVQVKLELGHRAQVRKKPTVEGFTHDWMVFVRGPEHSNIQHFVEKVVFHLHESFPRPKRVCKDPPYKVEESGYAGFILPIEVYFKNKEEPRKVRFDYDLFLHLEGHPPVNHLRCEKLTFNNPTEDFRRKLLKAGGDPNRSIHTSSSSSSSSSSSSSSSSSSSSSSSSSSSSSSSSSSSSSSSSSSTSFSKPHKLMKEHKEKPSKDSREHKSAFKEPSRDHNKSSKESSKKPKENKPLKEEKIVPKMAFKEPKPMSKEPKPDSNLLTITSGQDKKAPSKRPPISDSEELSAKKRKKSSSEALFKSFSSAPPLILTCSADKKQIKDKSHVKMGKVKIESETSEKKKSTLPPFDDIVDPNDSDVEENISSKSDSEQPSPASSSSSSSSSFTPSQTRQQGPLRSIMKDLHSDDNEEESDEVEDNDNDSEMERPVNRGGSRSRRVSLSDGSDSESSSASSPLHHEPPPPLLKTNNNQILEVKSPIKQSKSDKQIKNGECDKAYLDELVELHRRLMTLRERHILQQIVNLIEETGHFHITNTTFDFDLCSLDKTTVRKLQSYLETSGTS
AlphaScreen intf: counter-screen: AlphaScreen signal interference. shares compounds with MLL AF4-AF9 inh. AC50, µM (top dose mostly 12 µM), for inactives: top-dose activity change, negative = inhibition. AID 720494. signal luminescence. 530 compounds, 45% hits; cut-off not given, nearly all actives have AC50 up to about 14 µM
Numbers without * were called inactive.

How did Oc1c(C(c2ccccc2Cl)N2CCCC2)ccc2cccnc12 (centres undefined) do in these assays?
E-selectin induc: 5.6; ERAP1 HTS inh: 2.5; SIRT5 block: 0.4; S100A4 inh HTS: -5.0; Ecoli rRNA inh: -46.2; MLL AF4-AF9 inh: 90.6*; AlphaScreen intf: 2.15µM*

What do the screens show for `CC(=O)c1cccc2c(O)c(C3=Nc4ccccc4C3=O)[nH]c12`?
S100A4 inh HTS: -11.9; MLL AF4-AF9 inh: 39.9*; AlphaScreen intf: 3.53µM*

What do the screens show for `CCN(CC)CCC(c1ccc(N(C)C)cc1)c1c(OC)cc(OC)c2c(-c3ccccc3)cc(=O)oc12` (centres undefined)?
E-selectin induc: 0.0; ERAP1 HTS inh: 1.8; SIRT5 block: -2.1; S100A4 inh HTS: 8.8; Ecoli rRNA inh: 5.3; MLL AF4-AF9 inh: 51.0*; AlphaScreen intf: 4.82µM*

What do the screens show for `CCN(CC)c1ccc(CNc2nc3ccccc3n2CCN2CCCCC2)cc1`?
E-selectin induc: -2.0; ERAP1 HTS inh: -3.6; SIRT5 block: -5.2; S100A4 inh HTS: -7.6; Ecoli rRNA inh: -50.7; MLL AF4-AF9 inh: 43.6*; AlphaScreen intf: -27.9%

What do the screens show for `Cc1ccc(NC(=S)N/N=C/c2ccc([N+](=O)[O-])s2)cc1`?
ERAP1 HTS inh: 2.3; SIRT5 block: 2.3; S100A4 inh HTS: -8.3; Ecoli rRNA inh: -33.1; MLL AF4-AF9 inh: inconclusive; AlphaScreen intf: -17.7%

How did O=C(C[C@H]1CC[C@@H]2[C@H](COC[C@@H](O)CN2S(=O)(=O)c2ccc(F)cc2)O1)NCC1CCCCC1 do in these assays?
ERAP1 HTS inh: -2.7; SIRT5 block: 4.1; S100A4 inh HTS: -48.1; Ecoli rRNA inh: -3.3; MLL AF4-AF9 inh: 34.1*; AlphaScreen intf: -18.6%

What do the screens show for `CCOC(=O)[C@]12CCCC=C1N(CCC1=CCCCC1)C(=O)[C@H](CC(=O)NCCC(C)C)C2`?
E-selectin induc: inconclusive; SIRT5 block: -6.7; S100A4 inh HTS: -2.3; Ecoli rRNA inh: 5.2; MLL AF4-AF9 inh: -5.7

What do the screens show for `Cn1ccc2c(N3CCCCCC3)cc3c(c21)C1CCC3C1` (centres undefined)?
E-selectin induc: -1.5; ERAP1 HTS inh: 0.0; SIRT5 block: -2.4; S100A4 inh HTS: -3.4; Ecoli rRNA inh: 7.6; MLL AF4-AF9 inh: 31.2*; AlphaScreen intf: -37.6%

Results for C#CCOCCOCCOCCNc1nc(N2CCN(C(=O)[C@H](CCCCN)n3cc(CCCC)nn3)CC2)nc(N2CCN(C(=O)[C@H](CCCCN)n3cc(CCCC)nn3)CC2)n1 ?
ERAP1 HTS inh: -8.8; S100A4 inh HTS: -3.9; Ecoli rRNA inh: 3.8; MLL AF4-AF9 inh: 26.3*; AlphaScreen intf: -11.6%

How did Cc1[nH]c2ccccc2c1N=Nc1ccccc1F do in these assays?
ERAP1 HTS inh: 3.1; SIRT5 block: -2.9; S100A4 inh HTS: -0.9; Ecoli rRNA inh: -61.6; MLL AF4-AF9 inh: 41.5*; AlphaScreen intf: 7.95µM*

How did CCN(CC)CCSc1nc2ccccc2c(=S)n1-c1ccccc1 do in these assays?
ERAP1 HTS inh: 29.0; SIRT5 block: -0.2; S100A4 inh HTS: -0.6; Ecoli rRNA inh: -5.9; MLL AF4-AF9 inh: 34.0*; AlphaScreen intf: -27.7%

How did COc1cccc(S(=O)(=O)N[C@@H]2CC[C@@H](CC(=O)NC3Cc4ccccc4C3)O[C@@H]2CO)c1 do in these assays?
E-selectin induc: 0.6; ERAP1 HTS inh: 7.7; SIRT5 block: -2.5; S100A4 inh HTS: -7.1; Ecoli rRNA inh: 6.6; MLL AF4-AF9 inh: -0.7

How did CN1CCN(C(c2ccc(C(F)(F)F)cc2)c2ccc3cccnc3c2O)CC1 (centres undefined) do in these assays?
E-selectin induc: 0.1; ERAP1 HTS inh: 3.1; SIRT5 block: -9.0; S100A4 inh HTS: -20.7; Ecoli rRNA inh: -37.2; MLL AF4-AF9 inh: 85.4*; AlphaScreen intf: 2.42µM*

How did Cc1ccccc1CN(C)C(C)C(=O)Nc1ccccc1F (centres undefined) do in these assays?
E-selectin induc: 1.4; ERAP1 HTS inh: 3.4; SIRT5 block: -2.5; S100A4 inh HTS: -7.5; Ecoli rRNA inh: -47.2; MLL AF4-AF9 inh: -1.1

Results for O=C1OC[C@@H](c2ccccc2)n2cc(/C=C/c3ccccc3)cc21 ?
ERAP1 HTS inh: 2.7; SIRT5 block: -1.4; S100A4 inh HTS: 48.9; MLL AF4-AF9 inh: 0.0

What do the screens show for `Oc1c(C(c2ccc(Cl)cc2)N2CCCC2)cc(Cl)c2cccnc12` (centres undefined)?
E-selectin induc: -0.9; ERAP1 HTS inh: -3.4; SIRT5 block: -1.1; S100A4 inh HTS: -2.8; Ecoli rRNA inh: -50.5; MLL AF4-AF9 inh: 55.6*; AlphaScreen intf: -44.0%

What do the screens show for `O=C(C[C@@H]1C=C[C@@H](NC(=O)Nc2ccc3c(c2)OCO3)[C@H](CO)O1)NCCCN1CCOCC1`?
E-selectin induc: -0.1; ERAP1 HTS inh: 1.0; SIRT5 block: 0.4; S100A4 inh HTS: 4.6; Ecoli rRNA inh: 3.2; MLL AF4-AF9 inh: -0.9

How did O=C(C[C@H]1CC[C@@H](NC(=O)C2CCC2)[C@H](CO)O1)NC1CCCCC1 do in these assays?
E-selectin induc: 0.7; ERAP1 HTS inh: 0.3; SIRT5 block: 3.5; S100A4 inh HTS: -11.3; Ecoli rRNA inh: -0.7; MLL AF4-AF9 inh: -0.6

How did COc1cccc(CNCCc2c[nH]c3ccccc23)c1OCc1ccccc1 do in these assays?
ERAP1 HTS inh: -2.9; SIRT5 block: 2.6; S100A4 inh HTS: 1.4; Ecoli rRNA inh: -52.0; MLL AF4-AF9 inh: 27.3*; AlphaScreen intf: -40.0%

How did CC1C/C(=C/c2cccs2)C(=O)/C(=C/c2cccs2)C1 (centres undefined) do in these assays?
ERAP1 HTS inh: -1.0; SIRT5 block: -3.2; S100A4 inh HTS: 6.5; Ecoli rRNA inh: -2.6; MLL AF4-AF9 inh: inconclusive; AlphaScreen intf: -20.2%

What do the screens show for `CC(C)C#Cc1cnc2c(c1)C(=O)N([C@H](C)CO)C[C@@H](C)[C@@H](CN(C)C(=O)c1cccnc1)O2`?
E-selectin induc: 0.1; ERAP1 HTS inh: -2.8; SIRT5 block: -3.4; S100A4 inh HTS: -3.6; Ecoli rRNA inh: 6.7; MLL AF4-AF9 inh: -3.2

Results for COc1cc(C2CC(=O)Oc3c(C(CCN4CCOCC4)c4ccc(N(C)C)cc4)c(OC)cc(OC)c32)cc(OC)c1OC (centres undefined) ?
E-selectin induc: -0.1; ERAP1 HTS inh: 3.5; S100A4 inh HTS: -1.1; Ecoli rRNA inh: 2.4; MLL AF4-AF9 inh: 40.3*; AlphaScreen intf: 10.8µM*

What do the screens show for `CN(C)c1ccc(NC(=S)c2ccccn2)cc1`?
E-selectin induc: -1.7; ERAP1 HTS inh: 1.7; SIRT5 block: 4.7; S100A4 inh HTS: 1.2; Ecoli rRNA inh: -51.8; MLL AF4-AF9 inh: 48.7*; AlphaScreen intf: -24.8%

Results for CN(CCc1ccccc1)C(=O)c1ccc(NC(=O)Cc2ccc(NC(=O)C3CCN(C(=O)C4CCCCC4)CC3)cc2)cc1 ?
E-selectin induc: 0.1; ERAP1 HTS inh: -1.0; SIRT5 block: -5.0; S100A4 inh HTS: 15.9; Ecoli rRNA inh: -9.0; MLL AF4-AF9 inh: 26.6*; AlphaScreen intf: 2.3%
